Data from ChEMBL document CHEMBL1212851, “Baculiferins A-O, O-sulfated pyrrole alkaloids with anti-HIV-1 activity, from the Chinese marine sponge Iotrochota baculifera” (Bioorg Med Chem, 2010).
Values after ≈ are worked out from the molar mass of the structure shown. Active and inactive are the calls of the source. The calls are words filed in the database; no cut-off is given here.

Key:
A549 = test: Cytotoxicity against human A549 cells; assay type: functional, cell-based
BGC-823 = test: Cytotoxicity against human BGC823 cells; assay type: functional, cell-based
HCT-8 = test: Cytotoxicity against human HCT8 cells; assay type: functional, cell-based; details: for IC50: pooled result: one value given for 4 cell lines, strains, targets or settings
[1] = test system: Human immunodeficiency virus 1; test: Antiviral activity against HIV1 infected in human HEK293 cells assessed as inhibition of viral replication; assay type: functional, organism-based
Summary of the method: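 VSVG-pseudotyped HIV-luc virus system in HEK-293 cells, used to assess inhibition of HIV-1 replication.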

Bel-7402 = test: Cytotoxicity against human Bel7402 cells; assay type: functional, cell-based
A2780 = test: Cytotoxicity against human A2780 cells; assay type: functional, cell-based
[2] = test system: Human immunodeficiency virus 1; test: Binding affinity to HIV1 recombinant Vif at 20 ug/ml
Summary of the method: (§1)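 Recombinant gp41, Vif or APOBEC3G each immobilized on a CM5 sensor chip in a separate flow cell. Binding monitored by surface plasmon resonance on a BIAcore instrument.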

[3] = test system: Human immunodeficiency virus 1; test: Binding affinity to HIV1 recombinant gp41 at 20 ug/ml; summary of the method: as §1
[4] = target: DNA dC->dU-editing enzyme APOBEC-3G (Homo sapiens) (UniProt Q9HC16); test: Binding affinity to human recombinant APOBEC3G at 20 ug/ml; summary of the method: as §1
DNA dC->dU-editing enzyme APOBEC-3G (Homo sapiens), sequence (Q9HC16 whole entry): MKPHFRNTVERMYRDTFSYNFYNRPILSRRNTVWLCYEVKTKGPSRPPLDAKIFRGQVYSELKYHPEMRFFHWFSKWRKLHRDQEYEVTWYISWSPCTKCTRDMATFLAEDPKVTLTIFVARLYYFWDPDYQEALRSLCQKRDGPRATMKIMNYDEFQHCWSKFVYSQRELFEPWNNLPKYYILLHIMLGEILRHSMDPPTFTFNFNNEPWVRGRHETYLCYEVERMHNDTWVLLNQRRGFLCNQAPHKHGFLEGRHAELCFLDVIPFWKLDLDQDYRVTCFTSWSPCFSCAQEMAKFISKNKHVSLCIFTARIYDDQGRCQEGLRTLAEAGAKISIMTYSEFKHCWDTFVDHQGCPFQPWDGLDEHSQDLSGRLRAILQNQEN

[5] = test system: Human immunodeficiency virus 1; test: Antiviral activity against HIV1 3B infected in human MT4 cells after 5 days by p24 antigen detection assay; assay type: functional, organism-based; details: Human immunodeficiency virus 1, 3B, MT4, 120 h
Summary of the method: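 MT-4 cells infected with 10000 TCID50 HIV-1 IIIB for 2 h at 37 °C, washed, then plated at 5 × 10^4 cells per well. Compounds added from 250 µg/mL in fivefold serial dilutions, five dilutions with four replicates each. Cultures held 5 d at 37 °C in 5% CO2. On day 3 half the supernatant was replaced with fresh compound or medium. On day 5 supernatant p24 measured, inhibition computed relative to virus control, and IC50 taken by linear regression.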

[6] = test system: Human immunodeficiency virus 1; test: Antiviral activity against HIV1 3B infected in human MAGI cells after 40 to 48 hrs assessed as inhibition of viral life cycle; assay type: functional, organism-based; details: Human immunodeficiency virus 1, 3B
Summary of the method: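 HeLa-CD4-LTR-β-gal (MAGI) indicator cells plated at 6000 per well and infected with 2000 TCID50 HIV-1 IIIB. Compounds added in fourfold serial dilutions, five dilutions with four replicates each, at a final top concentration of half the 200 µg/mL stock dilution. Cells incubated 40–48 h at 37 °C in 5% CO2, then fixed, stained, and blue cells counted by microscopy. Single-round infection.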

Candida albicans [7] = test: Multidrug reversal activity in Candida albicans isolate GU5 assessed as brefeldin A MIC in presence of 30 uM compound expressing CDR1 and CDR2 by two fold dilution method
Candida albicans [8] = test: Effect on brefeldin A MIC against Candida albicans isolate GU4 in presence of 30 uM compound by two fold dilution method

| Structure (SMILES) | Activity (A549) | Activity (BGC-823) | Activity (HCT-8) | Activity [1] | Activity (Bel-7402) | Activity (A2780) | RU [2] | RU [3] | RU [4] | IC50 [5] | IC50 [6] | MIC (Candida albicans [7]) | MIC (Candida albicans [8]) | IC50 (HCT-8) | IC50 (A2780) |
| --- | --- | --- | --- | --- | --- | --- | --- | --- | --- | --- | --- | --- | --- | --- | --- |
| O=C1C(c2ccc(O)c(O)c2)=C2C(=C(c3ccc(O)c(O)c3)C(=O)N2CCc2ccc(OS(=O)(=O)O)cc2)c2cc(O)c(O)cc21 | inactive | inactive | inactive | inactive | inactive | inactive | 529 pg/mm2 | 1490 pg/mm2 | 765 pg/mm2 | – | – | – | – | – | – |
| O=C1C(c2ccc(O)c(O)c2)=C2C(=C(c3ccc(OS(=O)(=O)O)c(O)c3)C(=O)N2CCc2ccc(O)cc2)c2cc(O)c(O)cc21 | inactive | inactive | inactive | inactive | inactive | inactive | 638 pg/mm2 | 1350 pg/mm2 | – | – | – | – | – | – | – |
| O=c1oc2cc(O)c(O)cc2c2c1[nH]c1c(=O)oc3cc(O)c(O)cc3c12 | inactive | inactive | inactive | inactive | inactive | inactive | 11.7 pg/mm2 | – | – | – | – | – | – | – | – |
| O=C1C(c2ccc(O)c(O)c2)=c2c(c3c(n2CCc2ccc(O)cc2)=C(c2ccc(O)c(O)c2)C(=O)c2cc(O)c(OS(=O)(=O)O)cc2-3)-c2cc(O)c(O)cc21 [BACULIFERIN A] | inactive | inactive | inactive | inactive | inactive | inactive | 111 pg/mm2 | 17.1 pg/mm2 | 171 pg/mm2 | 7.6 µg/mL (≈ 9.77 µM) | 3.7 µg/mL (≈ 4.76 µM) | 50 µg/mL | 12.5 µg/mL | – | – |
| O=C1C(c2ccc(O)c(O)c2)=c2c(c3c(n2CCc2ccc(O)cc2)=C(c2ccc(O)c(OS(=O)(=O)O)c2)C(=O)c2cc(O)c(O)cc2-3)-c2cc(O)c(O)cc21 [BACULIFERIN B] | inactive | inactive | inactive | inactive | inactive | inactive | 152 pg/mm2 | 12.9 pg/mm2 | 89.7 pg/mm2 | 2.2 µg/mL (≈ 2.83 µM) | 1.3 µg/mL (≈ 1.67 µM) | 50 µg/mL | 12.5 µg/mL | – | – |
| O=C1C(c2ccc(O)c(OS(=O)(=O)O)c2)=c2c(c3c(n2CCc2ccc(O)cc2)=C(c2ccc(O)c(OS(=O)(=O)O)c2)C(=O)c2cc(O)c(O)cc2-3)-c2cc(O)c(O)cc21 [BACULIFERIN C] | inactive | inactive | inactive | inactive | inactive | inactive | 296 pg/mm2 | 116 pg/mm2 | 886 pg/mm2 | 8.4 µg/mL (≈ 9.79 µM) | 1.2 µg/mL (≈ 1.4 µM) | – | – | – | – |
| O=C1C(c2ccc(O)c(O)c2)=c2c(c3c(n2CCc2ccc(O)cc2)=C(c2ccc(O)c(O)c2)C(=O)c2cc(O)c(OS(=O)(=O)O)cc2-3)-c2cc(OS(=O)(=O)O)c(O)cc21 [BACULIFERIN D] | inactive | inactive | inactive | inactive | inactive | inactive | – | – | – | – | – | 50 µg/mL | 12.5 µg/mL | – | – |
| O=C1C(c2ccc(O)c(O)c2)=c2c(c3c(n2CCc2ccc(O)cc2)=C(c2ccc(O)c(OS(=O)(=O)O)c2)C(=O)c2cc(O)c(OS(=O)(=O)O)cc2-3)-c2cc(O)c(O)cc21 [BACULIFERIN E] | inactive | inactive | inactive | inactive | inactive | inactive | 362 pg/mm2 | 109 pg/mm2 | 992 pg/mm2 | 4.6 µg/mL (≈ 5.36 µM) | 2.7 µg/mL (≈ 3.15 µM) | 50 µg/mL | 12.5 µg/mL | – | – |
| O=C1C(c2ccc(O)c(OS(=O)(=O)O)c2)=c2c(c3c(n2CCc2ccc(O)cc2)=C(c2ccc(O)c(O)c2)C(=O)c2cc(O)c(OS(=O)(=O)O)cc2-3)-c2cc(O)c(O)cc21 [BACULIFERIN F] | inactive | inactive | inactive | inactive | inactive | inactive | 362 pg/mm2 | 109 pg/mm2 | 992 pg/mm2 | 4.6 µg/mL (≈ 5.36 µM) | 2.7 µg/mL (≈ 3.15 µM) | 50 µg/mL | 12.5 µg/mL | – | – |
| O=C1C(c2ccc(O)c(OS(=O)(=O)O)c2)=c2c(c3c(n2CCc2ccc(O)cc2)=C(c2ccc(O)c(OS(=O)(=O)O)c2)C(=O)c2cc(O)c(OS(=O)(=O)O)cc2-3)-c2cc(O)c(O)cc21 [BACULIFERIN G] | – | – | – | inactive | – | – | 447 pg/mm2 | 125 pg/mm2 | 572 pg/mm2 | 3.2 µg/mL (≈ 3.41 µM) | 4.4 µg/mL (≈ 4.69 µM) | – | – | 19.7 µM | 19.7 µM |
| O=C1C(c2ccc(O)c(O)c2)=c2c(c3c(n2CCc2ccc(O)cc2)=C(c2ccc(O)c(OS(=O)(=O)O)c2)C(=O)c2cc(O)c(OS(=O)(=O)O)cc2-3)-c2cc(OS(=O)(=O)O)c(O)cc21 [BACULIFERIN H] | inactive | inactive | inactive | inactive | inactive | inactive | 259 pg/mm2 | 76.2 pg/mm2 | 578 pg/mm2 | 1.4 µg/mL (≈ 1.49 µM) | 1.3 µg/mL (≈ 1.39 µM) | – | – | – | – |
| O=C1C(c2ccc(O)c(O)c2)=C2C(=C(c3ccc(O)c(O)c3)C(=O)N2CCc2ccc(O)cc2)c2cc(O)c(O)cc21 [BACULIFERIN K] | inactive | inactive | inactive | inactive | inactive | inactive | 448 pg/mm2 | 523 pg/mm2 | – | 5.5 µg/mL (≈ 9.73 µM) | < 0.4 µg/mL | – | – | – | – |
| O=C(O)Cn1c2c(c3c1=C(c1ccc(O)c(O)c1)C(=O)c1cc(O)c(O)cc1-3)-c1cc(O)c(O)cc1C(=O)C=2c1ccc(O)c(O)c1 [BACULIFERIN L] | inactive | inactive | inactive | inactive | inactive | inactive | 1980 pg/mm2 | 469 pg/mm2 | 2170 pg/mm2 | 7 µg/mL (≈ 11 µM) | 4.1 µg/mL (≈ 6.45 µM) | – | – | – | – |
| O=C(O)Cn1c2c(c3c1=C(c1ccc(O)c(O)c1)C(=O)c1cc(O)c(OS(=O)(=O)O)cc1-3)-c1cc(O)c(O)cc1C(=O)C=2c1ccc(O)c(O)c1 [BACULIFERIN M] | – | – | – | inactive | – | inactive | 1900 pg/mm2 | 380 pg/mm2 | 2460 pg/mm2 | 5 µg/mL (≈ 6.99 µM) | 0.2 µg/mL (≈ 0.279 µM) | 50 µg/mL | 12.5 µg/mL | 65.8 µM | – |
| O=C(O)CN1C(=O)C(c2ccc(O)c(O)c2)=C2C1=C(c1ccc(O)c(O)c1)C(=O)c1cc(O)c(O)cc12 [BACULIFERIN N] | inactive | inactive | inactive | inactive | inactive | inactive | 597 pg/mm2 | 953 pg/mm2 | – | 4.4 µg/mL (≈ 8.74 µM) | < 0.1 µg/mL | – | – | – | – |
| O=c1oc2cc(O)c(O)cc2c2c1[nH]c1c(=O)oc3cc(O)c(OS(=O)(=O)O)cc3c12 [BACULIFERIN O] | – | – | – | inactive | – | inactive | – | – | – | – | – | – | – | 33.1 µM | – |
| O=C1C(c2ccc(O)c(O)c2)=c2c(c3c(n2CCc2ccc(O)cc2)=C(c2ccc(O)c(O)c2)C(=O)c2cc(O)c(O)cc2-3)-c2cc(O)c(O)cc21 [PURPURONE] | inactive | inactive | inactive | inactive | inactive | inactive | -25.7 pg/mm2 | -23 pg/mm2 | -26.3 pg/mm2 | > 25 µg/mL | > 25 µg/mL | 25 µg/mL | 12.5 µg/mL | – | – |
